According to ChEMBL document CHEMBL1629436, “Synthesis and biological evaluation of new camptothecin derivatives obtained by modification of position 20” (Bioorg Med Chem, 2010):
Calls of active or inactive are those of the source. The calls are words filed in the database; no cut-off is given here.

Key:
A-431 = assay: Cytotoxicity against human A431 cells after 72 hrs by trypan blue assay; type: functional, cell-based; details: A-431, 72 h
Summary of the method: (§1)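 A-431, HeLa and HL-60 cells at 4×10^4 per well, incubated 24 h. HeLa and A-431 then received fresh medium. Graded compound concentrations were added for a further 72 h at 37 °C, 5% CO2. Viability was counted by Trypan blue exclusion. IC50 is the concentration giving 50% reduction in cell number versus control: ≥3 independent experiments, triplicate samples, mean ± SD.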

HL-60 = assay: Cytotoxicity against human HL60 cells after 72 hrs by trypan blue assay; type: functional, cell-based; details: HL-60, 72 h; summary of the method: as §1
HeLa = assay: Cytotoxicity against human HeLa cells after 72 hrs by trypan blue assay; type: functional, cell-based; summary of the method: as §1
HUVEC = assay: Antiangiogenic activity in HUVEC cocultured with human PaSMC assessed as inhibition of capillary-like network formation at 25 nM after 72 hrs; type: functional, cell-based
Summary of the method: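 RFP-expressing HUVEC (early passage, passage 5) co-seeded with pulmonary artery vSMC (5×10^4 PaSMC plus 10×10^3 HUVEC per well) in EGM-2, briefly spun at 200 g and allowed to attach for 3 h. Compounds were added at final 2–200 nM, two replicates per concentration, at 37 °C, 5% CO₂. Network was imaged at 72 h with automated imaging, and tube length was quantified by image analysis.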

[1] = molecular target: DNA topoisomerase 2-alpha (Homo sapiens) (UniProt P11388); assay: Inhibition of human recombinant topoisomerase 2alpha-mediated relaxation of supercoiled pBR322 at up to 100 uM after 60 mins using ethidium bromide staining by agarose gel electrophoresis
Summary of the method: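 Supercoiled pBR322 (0.25 µg) with 1 U human recombinant topoisomerase IIα and test compound, 60 min at 37 °C in 20 µl reaction buffer. Stopped with SDS/bromophenol blue/glycerol plus 50 µg/mL proteinase K, 30 min at 37 °C. Separated on 1% agarose at room temperature, ethidium bromide stained (1 µg/mL, TAE), UV-visualized.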

Nucleic Acid = assay: Binding affinity to salmon testes DNA by linear flow dichroism analysis; type: nucleic-acid assay; details: Salmonidae
Summary of the method: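 Salmon testes DNA (1.9 × 10^-3 M) in ETN buffer (10 mM Tris, 10 mM NaCl, 1 mM EDTA, pH 7). Linear dichroism spectra were recorded at 25 °C over a range of [drug]/[DNA] ratios on a spectropolarimeter converted for LD.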

Sequence of DNA topoisomerase 2-alpha (Homo sapiens) (P11388 whole entry): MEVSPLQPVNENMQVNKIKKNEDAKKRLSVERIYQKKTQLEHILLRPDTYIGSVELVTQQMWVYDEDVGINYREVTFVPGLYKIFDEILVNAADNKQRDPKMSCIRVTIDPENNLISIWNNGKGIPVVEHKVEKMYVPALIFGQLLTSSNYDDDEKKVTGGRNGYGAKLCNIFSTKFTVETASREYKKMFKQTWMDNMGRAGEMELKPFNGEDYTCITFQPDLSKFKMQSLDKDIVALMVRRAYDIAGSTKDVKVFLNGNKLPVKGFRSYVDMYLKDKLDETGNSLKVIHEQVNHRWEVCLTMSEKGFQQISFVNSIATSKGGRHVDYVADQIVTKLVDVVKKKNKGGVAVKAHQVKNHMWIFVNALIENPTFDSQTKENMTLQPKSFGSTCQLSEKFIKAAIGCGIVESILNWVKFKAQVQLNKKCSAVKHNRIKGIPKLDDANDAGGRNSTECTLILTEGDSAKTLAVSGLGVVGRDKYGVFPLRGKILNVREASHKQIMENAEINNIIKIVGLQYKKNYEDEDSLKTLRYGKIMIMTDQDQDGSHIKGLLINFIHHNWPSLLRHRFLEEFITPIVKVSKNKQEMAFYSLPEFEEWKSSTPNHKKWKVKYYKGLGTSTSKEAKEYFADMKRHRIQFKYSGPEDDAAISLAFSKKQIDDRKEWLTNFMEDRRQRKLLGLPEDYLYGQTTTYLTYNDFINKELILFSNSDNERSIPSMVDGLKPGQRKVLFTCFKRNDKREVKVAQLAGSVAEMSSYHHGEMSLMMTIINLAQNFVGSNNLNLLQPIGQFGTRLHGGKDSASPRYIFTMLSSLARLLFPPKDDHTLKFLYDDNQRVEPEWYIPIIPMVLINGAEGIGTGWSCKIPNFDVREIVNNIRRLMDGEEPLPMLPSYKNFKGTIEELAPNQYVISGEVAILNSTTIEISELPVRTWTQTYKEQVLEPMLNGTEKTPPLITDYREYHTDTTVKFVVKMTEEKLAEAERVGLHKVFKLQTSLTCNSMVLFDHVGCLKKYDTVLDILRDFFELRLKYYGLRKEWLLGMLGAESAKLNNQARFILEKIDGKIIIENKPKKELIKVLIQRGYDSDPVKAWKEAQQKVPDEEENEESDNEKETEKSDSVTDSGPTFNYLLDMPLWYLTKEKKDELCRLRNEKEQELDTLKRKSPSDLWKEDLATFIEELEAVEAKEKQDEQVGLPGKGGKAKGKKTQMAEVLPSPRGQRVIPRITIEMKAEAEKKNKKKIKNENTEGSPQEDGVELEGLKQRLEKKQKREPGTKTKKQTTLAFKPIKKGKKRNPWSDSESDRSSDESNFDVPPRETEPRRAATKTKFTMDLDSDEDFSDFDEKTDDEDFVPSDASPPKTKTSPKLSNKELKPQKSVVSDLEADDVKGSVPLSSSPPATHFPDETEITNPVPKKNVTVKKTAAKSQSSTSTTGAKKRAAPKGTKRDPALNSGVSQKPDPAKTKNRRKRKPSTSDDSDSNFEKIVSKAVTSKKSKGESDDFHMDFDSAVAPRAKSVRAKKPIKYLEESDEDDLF

Compound	IC50 (A-431) [nM]	IC50 (HL-60) [nM]	IC50 (HeLa) [nM]	inhibition (HUVEC)	Activity [1]	Activity (Nucleic Acid)
CC[C@@]1(O)C(=O)OCc2c1cc1n(c2=O)Cc2cc3ccccc3nc2-1 [CAMPTOTHECIN]	11	17	8.9	Active	–	–
CC[C@@]1(OC(=O)NCCN2C(=O)CSSCC2=O)C(=O)OCc2c1cc1n(c2=O)Cc2cc3ccccc3nc2-1	–	–	–	–	inactive	inactive
